Data: ChEMBL document CHEMBL3046951, “Volatile constituents from the leaves of Callicarpa japonica Thunb. and their antibacterial activities” (2004)

How the values were obtained:
Format in all cases: functional
[1] = test system: Listeria monocytogenes; experiment: Antimicrobial activity against Listeria monocytogenes ATCC 19111 assessed as growth inhibition rate at 5.8 mg/l after 72 hr by spectrophotometry; settings: ATCC 19111, 72 h, read-out: GI
Method in brief: (§1)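 L. monocytogenes was grown at 30 °C in tryptic soy broth, subcultured for 18 h, and exposed to pure volatile compounds (>95% purity). Growth was followed by Bioscreen C optical density every 24 h for 72 h against a 10% Tween 80 control.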

[2] = test system: Vibrio parahaemolyticus; experiment: Antimicrobial activity against Vibrio parahaemolyticus ATCC 33844 assessed as growth inhibition rate at 5.8 mg/l after 72 hr by spectrophotometry; settings: ATCC 33844, 72 h, read-out: GI
[3] = test system: Escherichia coli; experiment: Antimicrobial activity against Escherichia coli O157:H7 ATCC 43894 assessed as growth inhibition rate at 5.8 mg/l after 72 hr by spectrophotometry; settings: O157:H7 ATCC 43894, 72 h, read-out: GI
[4] = test system: Salmonella typhimurium; experiment: Antimicrobial activity against Salmonella enterica subsp. enterica serovar Typhimurium ATCC 14028 assessed as growth inhibition rate at 5.8 mg/l after 72 hr by spectrophotometry; settings: ATCC 14028, 72 h, read-out: GI
[5] = test system: Bacillus cereus; experiment: Antimicrobial activity against Bacillus cereus ATCC 11778 assessed as growth inhibition rate at 5.8 mg/l after 72 hr by spectrophotometry; settings: ATCC 11778, 72 h, read-out: GI
Method in brief: (§2)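 Pure volatile compounds (purity >95%; one at 90%) were tested against B. cereus ATCC 11778. The strain was grown at 30 °C in nutrient broth for 24 h, then subcultured for 18 h. Optical density was read in a Bioscreen C every 24 h for 72 h, with 10% Tween 80 as the control.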

[6] = test system: Staphylococcus aureus; experiment: Antimicrobial activity against Staphylococcus aureus ATCC 25923 assessed as growth inhibition rate at 5.8 mg/l after 72 hr by spectrophotometry; settings: ATCC 25923, 72 h, read-out: GI
[7] = test system: Listeria monocytogenes; experiment: Antimicrobial activity against Listeria monocytogenes ATCC 19111 assessed as growth inhibition rate at 4.44 mg/l after 72 hr by spectrophotometry; settings: ATCC 19111, 72 h, read-out: GI; method in brief: as §1
[8] = test system: Staphylococcus aureus; experiment: Antimicrobial activity against Staphylococcus aureus ATCC 25923 assessed as growth inhibition rate at 4.44 mg/l after 72 hr by spectrophotometry; settings: ATCC 25923, 72 h, read-out: GI
[9] = test system: Vibrio parahaemolyticus; experiment: Antimicrobial activity against Vibrio parahaemolyticus ATCC 33844 assessed as growth inhibition rate at 4.44 mg/l after 72 hr by spectrophotometry; settings: ATCC 33844, 72 h, read-out: GI
[10] = test system: Escherichia coli; experiment: Antimicrobial activity against Escherichia coli O157:H7 ATCC 43894 assessed as growth inhibition rate at 4.44 mg/l after 72 hr by spectrophotometry; settings: O157:H7 ATCC 43894, 72 h, read-out: GI
[11] = test system: Bacillus cereus; experiment: Antimicrobial activity against Bacillus cereus ATCC 11778 assessed as growth inhibition rate at 4.44 mg/l after 72 hr by spectrophotometry; settings: ATCC 11778, 72 h, read-out: GI; method in brief: as §2
[12] = test system: Salmonella typhimurium; experiment: Antimicrobial activity against Salmonella enterica subsp. enterica serovar Typhimurium ATCC 14028 assessed as growth inhibition rate at 4.44 mg/l after 72 hr by spectrophotometry; settings: ATCC 14028, 72 h, read-out: GI
Method in brief: (§3)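 Salmonella Typhimurium ATCC 14028 grown in nutrient broth at 30 °C, precultured 24 h, then subcultured 1:100 for 18 h before testing. Single volatile compounds (>95% pure) were added. OD was read every 24 h over 72 h in a Bioscreen C, with 10% Tween 80 as the comparison control.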

[13] = test system: Listeria monocytogenes; experiment: Antimicrobial activity against Listeria monocytogenes ATCC 19111 assessed as growth inhibition rate at 1.72 mg/l after 72 hr by spectrophotometry; settings: ATCC 19111, 72 h, read-out: GI; method in brief: as §1
[14] = test system: Staphylococcus aureus; experiment: Antimicrobial activity against Staphylococcus aureus ATCC 25923 assessed as growth inhibition rate at 1.72 mg/l after 72 hr by spectrophotometry; settings: ATCC 25923, 72 h, read-out: GI
[15] = test system: Vibrio parahaemolyticus; experiment: Antimicrobial activity against Vibrio parahaemolyticus ATCC 33844 assessed as growth inhibition rate at 1.72 mg/l after 72 hr by spectrophotometry; settings: ATCC 33844, 72 h, read-out: GI
[16] = test system: Escherichia coli; experiment: Antimicrobial activity against Escherichia coli O157:H7 ATCC 43894 assessed as growth inhibition rate at 1.72 mg/l after 72 hr by spectrophotometry; settings: O157:H7 ATCC 43894, 72 h, read-out: GI
[17] = test system: Salmonella typhimurium; experiment: Antimicrobial activity against Salmonella enterica subsp. enterica serovar Typhimurium ATCC 14028 assessed as growth inhibition rate at 1.72 mg/l after 72 hr by spectrophotometry; settings: ATCC 14028, 72 h, read-out: GI; method in brief: as §3
[18] = test system: Bacillus cereus; experiment: Antimicrobial activity against Bacillus cereus ATCC 11778 assessed as growth inhibition rate at 1.72 mg/l after 72 hr by spectrophotometry; settings: ATCC 11778, 72 h, read-out: GI; method in brief: as §2
[19] = test system: Listeria monocytogenes; experiment: Antimicrobial activity against Listeria monocytogenes ATCC 19111 assessed as growth inhibition rate at 6.32 mg/l after 72 hr by spectrophotometry; settings: ATCC 19111, 72 h, read-out: GI; method in brief: as §1
[20] = test system: Staphylococcus aureus; experiment: Antimicrobial activity against Staphylococcus aureus ATCC 25923 assessed as growth inhibition rate at 6.32 mg/l after 72 hr by spectrophotometry; settings: ATCC 25923, 72 h, read-out: GI
[21] = test system: Vibrio parahaemolyticus; experiment: Antimicrobial activity against Vibrio parahaemolyticus ATCC 33844 assessed as growth inhibition rate at 6.32 mg/l after 72 hr by spectrophotometry; settings: ATCC 33844, 72 h, read-out: GI
[22] = test system: Escherichia coli; experiment: Antimicrobial activity against Escherichia coli O157:H7 ATCC 43894 assessed as growth inhibition rate at 6.32 mg/l after 72 hr by spectrophotometry; settings: O157:H7 ATCC 43894, 72 h, read-out: GI
[23] = test system: Salmonella typhimurium; experiment: Antimicrobial activity against Salmonella enterica subsp. enterica serovar Typhimurium ATCC 14028 assessed as growth inhibition rate at 6.32 mg/l after 72 hr by spectrophotometry; settings: ATCC 14028, 72 h, read-out: GI
[24] = test system: Bacillus cereus; experiment: Antimicrobial activity against Bacillus cereus ATCC 11778 assessed as growth inhibition rate at 6.32 mg/l after 72 hr by spectrophotometry; settings: ATCC 11778, 72 h, read-out: GI; method in brief: as §2
[25] = test system: Listeria monocytogenes; experiment: Antimicrobial activity against Listeria monocytogenes ATCC 19111 assessed as growth inhibition rate at 13.04 mg/l after 72 hr by spectrophotometry; settings: ATCC 19111, 72 h, read-out: GI; method in brief: as §1
[26] = test system: Vibrio parahaemolyticus; experiment: Antimicrobial activity against Vibrio parahaemolyticus ATCC 33844 assessed as growth inhibition rate at 13.04 mg/l after 72 hr by spectrophotometry; settings: ATCC 33844, 72 h, read-out: GI
[27] = test system: Escherichia coli; experiment: Antimicrobial activity against Escherichia coli O157:H7 ATCC 43894 assessed as growth inhibition rate at 13.04 mg/l after 72 hr by spectrophotometry; settings: O157:H7 ATCC 43894, 72 h, read-out: GI
[28] = test system: Salmonella typhimurium; experiment: Antimicrobial activity against Salmonella enterica subsp. enterica serovar Typhimurium ATCC 14028 assessed as growth inhibition rate at 13.04 mg/l after 72 hr by spectrophotometry; settings: ATCC 14028, 72 h, read-out: GI; method in brief: as §3
[29] = test system: Bacillus cereus; experiment: Antimicrobial activity against Bacillus cereus ATCC 11778 assessed as growth inhibition rate at 13.04 mg/l after 72 hr by spectrophotometry; settings: ATCC 11778, 72 h, read-out: GI; method in brief: as §2
[30] = test system: Staphylococcus aureus; experiment: Antimicrobial activity against Staphylococcus aureus ATCC 25923 assessed as growth inhibition rate at 13.04 mg/l after 72 hr by spectrophotometry; settings: ATCC 25923, 72 h, read-out: GI

With `C=CC(O)CC` (stereo not given) the inhibition of growth at 5.8 µg/mL [1] was 0.4%, the inhibition of growth at 5.8 µg/mL [2] was 1.9% and the inhibition of growth at 5.8 µg/mL [3] was 0%. The inhibition of growth at 5.8 µg/mL [4] was 5%, the inhibition of growth at 5.8 µg/mL [5] was 9.3% and the inhibition of growth at 5.8 µg/mL [6] was 2.4%.

In the case of `CC1=CC[C@@H]2C[C@H]1C2(C)C` [1R-(+)-ALPHA-PINENE], the inhibition of growth at 4.44 µg/mL [7] is reported as 0%, the inhibition of growth at 4.44 µg/mL [8] is reported as 20.8% and the inhibition of growth at 4.44 µg/mL [9] is reported as 10.7%. For the same compound, the inhibition of growth at 4.44 µg/mL [10] was 0%, the inhibition of growth at 4.44 µg/mL [11] was 0% and the inhibition of growth at 4.44 µg/mL [12] was 5.2%.

`CCC(=O)C(C)=O` [2,3-PENTANEDIONE] gave an inhibition of growth at 1.72 µg/mL [13] of 26.2%, an inhibition of growth at 1.72 µg/mL [14] of 47.4% and an inhibition of growth at 1.72 µg/mL [15] of 39.3%. It also gave an inhibition of growth at 1.72 µg/mL [16] of 9.6%, an inhibition of growth at 1.72 µg/mL [17] of 25.5% and an inhibition of growth at 1.72 µg/mL [18] of 26.9%.

With `CCCCCC(=O)CC` [3-OCTANONE] the inhibition of growth at 6.32 µg/mL [19] was 0%, the inhibition of growth at 6.32 µg/mL [20] was 5.2% and the inhibition of growth at 6.32 µg/mL [21] was 0%. It also gave an inhibition of growth at 6.32 µg/mL [22] of 3.1%, an inhibition of growth at 6.32 µg/mL [23] of 5.1% and an inhibition of growth at 6.32 µg/mL [24] of 0%.

`C=C1CC[C@@H]2C[C@H]1C2(C)C` [(+)-BETA-PINENE] was tested, and the inhibition of growth at 13.04 µg/mL [25] was 2.8%, the inhibition of growth at 13.04 µg/mL [26] was 45.1% and the inhibition of growth at 13.04 µg/mL [27] was 3.4%. The inhibition of growth at 13.04 µg/mL [28] was 14.9%, the inhibition of growth at 13.04 µg/mL [29] was 0% and the inhibition of growth at 13.04 µg/mL [30] was 17.6%.
